Test results reported in ChEMBL document CHEMBL1126163, “Decreased histamine release by luteinizing hormone-releasing hormone antagonists obtained upon translocation of the cationic amino acid from position 8 to position 7” (1992).
≈ marks a conversion by molar mass, not a printed value. Where a SMILES comes first, the peptide text is derived from it. [ ]: non-standard residue; d: D form. The star is where a group is joined. dPhe(4-Cl) = N[C@H](Cc1ccc(Cl)cc1)C(=O)O; d2Nal = N[C@H](Cc1ccc2ccccc2c1)C(=O)O; Lys(iPr) = CC(C)NCCCC[C@H](N)C(=O)O; d3Pal = N[C@H](Cc1cccnc1)C(=O)O; Nicotinoyl = O=C(c1cccnc1)*

Key:
Rattus norvegicus [1] = species: Rattus norvegicus; test: Compound was evaluated for its ovulating activity in anti-ovulatory assay (AOA) by using 10 rats at the dose of 2 microgram; type: functional
Summary of the method: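 Standard antiovulatory assay in 4-day cycling female rats, 10 rats per dose group. Each analogue was given at the stated dose in μg per rat, and the read-out was the number of rats ovulating out of 10.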

Rattus norvegicus [2] = species: Rattus norvegicus; test: In vitro histamine release from isolated rat mast cells.; type: functional; conditions: read-out: ED50 (the source's name)
Summary of the method: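 Histamine release from rat mast cells in vitro, run in duplicate with mast cells from three different rats. LHRH and Nal-Arg standards were included with each set of analogues. The read-out was the ED50 in μg/mL, reported as mean ± SEM.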

SMILES	AOA (Rattus norvegicus [1])	EC50 (Rattus norvegicus [2])
CC(=O)N[C@H](Cc1ccc2ccccc2c1)C(=O)N[C@H](Cc1ccc(Cl)cc1)C(=O)N[C@H](Cc1cccnc1)C(=O)N[C@@H](CO)C(=O)N[C@@H](CCCCNC(=O)c1ccccn1)C(=O)N[C@H](CCCCNC(=O)c1ccccn1)C(=O)N[C@@H](CCCCNC(C)C)C(=O)N[C@@H](CCCCNC(=O)c1cccnc1)C(=O)N1CCC[C@H]1C(=O)N[C@H](C)C(N)=O	8	70 µg/mL (≈ 40.9 µM)
CC(=O)N[C@H](Cc1ccc2ccccc2c1)C(=O)N[C@H](Cc1ccc(Cl)cc1)C(=O)N[C@H](Cc1c[nH]c2ccccc12)C(=O)N[C@@H](CO)C(=O)N[C@@H](Cc1ccc(O)cc1)C(=O)N[C@H](CCCN=C(N)N)C(=O)N[C@@H](CCCN=C(N)N)C(=O)N[C@@H](CC(C)C)C(=O)N1CCC[C@H]1C(=O)N[C@H](C)C(N)=O	10	2.4 µg/mL (≈ 1.63 µM)
CC(=O)N[C@H](Cc1ccc2ccccc2c1)C(=O)N[C@H](Cc1ccc(Cl)cc1)C(=O)N[C@H](Cc1c[nH]c2ccccc12)C(=O)N[C@@H](CO)C(=O)N[C@@H](Cc1ccc(O)cc1)C(=O)N[C@H](CCCN=C(N)N)C(=O)N[C@@H](CC(C)C)C(=O)N[C@@H](CCCN=C(N)N)C(=O)N1CCC[C@H]1C(=O)N[C@H](C)C(N)=O (Ac-[d2Nal][dPhe(4-Cl)][dW]SY[dR]LRP[dA]-NH2)		0.1 µg/mL (≈ 0.0681 µM)
CC(=O)N[C@H](Cc1ccc2ccccc2c1)C(=O)N[C@H](Cc1ccc(Cl)cc1)C(=O)N[C@H](Cc1cccnc1)C(=O)N[C@@H](CO)C(=O)N[C@@H](CCCCNC(=O)c1cccnc1)C(=O)N[C@H](CCCCNC(=O)c1cccnc1)C(=O)N[C@@H](CC(C)C)C(=O)N[C@@H](CCCCNC(C)C)C(=O)N1CCC[C@H]1C(=O)N[C@H](C)C(N)=O [Antide] (Ac-[d2Nal][dPhe(4-Cl)][d3Pal]SK(Nicotinoyl)[dK](Nicotinoyl)L[Lys(iPr)]P[dA]-NH2)		> 300 µg/mL
